Assay results as given in ChEMBL document CHEMBL1122849, “Synthesis and properties of bis(2,2-dimethylaziridinyl)phosphinic amides: a series of new antineoplastic agents” (1985).
Several values for one entry are separate records, joined by “and”; a condition that tells them apart may be missing. Equal values may be shown once.

Key:
[1] = tested on: L1210; experiment: Compound was evaluated for the antineoplastic activity on L1210 leukemia cell line at the optimal dose of 180 mg/kg administered intraperitoneally on day 1 following intraperitoneal implant of 10e 6 L1210 cells, in six mice.9; type: functional, Mus musculus
[2] = tested on: B16; experiment: Compound was evaluated for the antineoplastic activity on B16 Melanoma cells at the optimal dose of 10 mg/kg through intraperitoneal route on days 1,5,9; type: functional, Mus musculus
[3] = tested on: B16; experiment: Compound was evaluated for the antineoplastic activity on B16 Melanoma cells at the optimal dose of 120 mg/kg through intraperitoneal route on days 1,5,9; type: functional, Mus musculus
[4] = tested on: Colon 26; experiment: Antitumor activity against C26 implants through subcutaneous route along with the optimal dose of 60 mg/kg through intraperitoneal injection on 1,4 days; type: functional, Mus musculus
[5] = tested on: Colon 26; experiment: Antitumor activity against C26 implants through intraperitoneal route along with the optimal dose of 80 mg/kg through intraperitoneal injection on 1,4 days; type: functional, Mus musculus
[6] = tested on: P388; experiment: Compound was evaluated for the antineoplastic activity against P388 leukemia at an optimal dose of 128 mg/kg administered intraperitoneally; type: functional, Mus musculus; details: route intraperitoneal
[7] = tested on: B16; experiment: Compound was evaluated for the antineoplastic activity on B16 Melanoma cells at the optimal dose of 60 mg/kg through intraperitoneal route on days 1,5,9; type: functional, Mus musculus
[8] = tested on: B16; experiment: Compound was evaluated for the antineoplastic activity on B16 Melanoma cells at the optimal dose of 80 mg/kg through intraperitoneal route on days 1,5,9; type: functional, Mus musculus
[9] = tested on: B16; experiment: Compound was evaluated for the antineoplastic activity on B16 Melanoma cells at the optimal dose of 160 mg/kg through intraperitoneal route on days 1,5,9; type: functional, Mus musculus
[10] = tested on: P388; experiment: Compound was evaluated for the antineoplastic activity against P388 leukemia at an optimal dose of 256 mg/kg administered intraperitoneally; type: functional, Mus musculus; details: route intraperitoneal
[11] = tested on: P388; experiment: Compound was evaluated for the antineoplastic activity against P388 leukemia at an optimal dose of 100 mg/kg administered intraperitoneally; type: functional, Mus musculus; details: route intraperitoneal
[12] = tested on: Colon 26; experiment: Antitumor activity against C26 implants through intraperitoneal route along with the optimal dose of 60 mg/kg through intraperitoneal injection on 1,4 days; type: functional, Mus musculus
[13] = tested on: Colon 26; experiment: Antitumor activity against C26 implants through subcutaneous route along with the optimal dose of 25 mg/kg through intraperitoneal injection on 1,4 days; type: functional, Mus musculus
[14] = tested on: L1210; experiment: Compound was evaluated for the antineoplastic activity on L1210 leukemia cell line at the optimal dose of 180 mg/kg administered intraperitoneally on day 1 following intraperitoneal implant of 10e 6 L1210 cells, in six mice; type: functional, Mus musculus
[15] = organism: Mus musculus; experiment: Tumor free mice out of 6 surviving to day 30 or beyond was determined; type: functional
Method in brief: (§1)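 Surviving mice were autopsied when the experiment ended. A mouse was scored cured if tumor-free with no visible disease at day 30 (P388, L1210) or day 60 (B16, C26, M109). Groups held 6, 10 or 8 mice.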

[16] = organism: Mus musculus; experiment: Tumor free mice out of 8 surviving to day 60 or beyond was determined; type: functional; method in brief: as §1
[17] = tested on: B16; experiment: Compound was evaluated for the antineoplastic activity on B16 Melanoma cells at the optimal dose of 100 mg/kg through intraperitoneal route on days 1,5,9; type: functional, Mus musculus
[18] = tested on: B16; experiment: Compound was evaluated for the antineoplastic activity on B16 Melanoma cells at the optimal dose of 50 mg/kg through intraperitoneal route on days 1,5,9; type: functional, Mus musculus
[19] = tested on: M109; experiment: Antitumor activity against M109 implants through intraperitoneal route along with the optimal dose of 150 mg/kg through intraperitoneal route on 1,4 days; type: functional, Mus musculus
[20] = tested on: M109; experiment: Antitumor activity against M109 implants through subcutaneous route along with the optimal dose of 70 mg/kg through intraperitoneal route on 1,4 days; type: functional, Mus musculus
[21] = tested on: M109; experiment: Antitumor activity against M109 implants through subcutaneous route along with the optimal dose of 70 mg/kg through intravenously route on 1,4 days; type: functional, Mus musculus; details: route intravenous
[22] = tested on: L1210; experiment: Compound was evaluated for the antineoplastic activity on L1210 leukemia cell line at the optimal dose of 60 mg/kg administered intraperitoneally on day 1 following intraperitoneal implant of 10e 6 L1210 cells, in six mice; type: functional, Mus musculus
[23] = tested on: Colon 26; experiment: Antitumor activity against C26 implants through intraperitoneal route along with the optimal dose of 120 mg/kg through intraperitoneal injection on 1,4 days; type: functional, Mus musculus
[24] = organism: Mus musculus; experiment: Tumor free mice out of 10 surviving to day 60 was determined; type: functional; method in brief: as §1
[25] = tested on: B16; experiment: (§2) Compound was evaluated for the antineoplastic activity on B16 Melanoma cells at the optimal dose of 40 mg/kg through intraperitoneal route on days 1,5,9; type: functional, Mus musculus
[26] = tested on: B16; experiment: as §2; type: functional, Mus musculus; remark: listed apart in the source
[27] = tested on: Colon 26; experiment: Antitumor activity against C26 implants through subcutaneous route along with the optimal dose of 50 mg/kg through intraperitoneal injection on 1,4 days; type: functional, Mus musculus
[28] = tested on: B16; experiment: Compound was evaluated for the antineoplastic activity on B16 Melanoma cells at the optimal dose of 36 mg/kg through intraperitoneal route on days 1,5, 9; type: functional, Mus musculus
[29] = tested on: B16; experiment: Compound was evaluated for the antineoplastic activity on B16 Melanoma cells at the optimal dose of 18 mg/kg through intraperitoneal route on days 1,5, 9; type: functional, Mus musculus
[30] = tested on: B16; experiment: Compound was evaluated for the antineoplastic activity on B16 Melanoma cells at the optimal dose of 24 mg/kg through intraperitoneal route on days 1,5,9; type: functional, Mus musculus
[31] = tested on: M109; experiment: Antitumor activity against M109 implants through subcutaneous route along with the optimal dose of 100 mg/kg through intraperitoneal route on 1,4 days; type: functional, Mus musculus
[32] = tested on: Colon 26; experiment: Antitumor activity against C26 implants through intraperitoneal route along with the optimal dose of 120 mg/kg through intraperitoneal injection on 5,8 days; type: functional, Mus musculus
[33] = tested on: P388; experiment: Compound was evaluated for the antineoplastic activity against P388 leukemia at an optimal dose of 80 mg/kg administered intraperitoneally; type: functional, Mus musculus; details: route intraperitoneal
[34] = tested on: Colon 26; experiment: Antitumor activity against C26 implants through subcutaneous route along with the optimal dose of 120 mg/kg through intraperitoneal injection on 5,8 days; type: functional, Mus musculus
[35] = tested on: Colon 26; experiment: Antitumor activity against C26 implants through intraperitoneal route along with the optimal dose of 50 mg/kg through intraperitoneal injection on 1,4 days; type: functional, Mus musculus
[36] = tested on: P388; experiment: Compound was evaluated for the antineoplastic activity against P388 leukemia at an optimal dose of 64 mg/kg administered intraperitoneally; type: functional, Mus musculus; details: route intraperitoneal

Structure (SMILES): CN(C)P(=O)(N1CC1(C)C)N1CC1(C)C (stereo not drawn)
- T/C [1]: 207%
- T/C [2]: 108%
- T/C [3]: 153%
- T/C [4]: 125%
- T/C [5]: 127%
- T/C [6]: 272%
- T/C [7]: 118%

Structure (SMILES): CN1CCN(P(=O)(N2CC2(C)C)N2CC2(C)C)CC1 (stereo not drawn)
- T/C [8]: 170%
- T/C [6]: 224%

Structure (SMILES): CC1(C)CN1P(=O)(N1CCOCC1)N1CC1(C)C (stereo not drawn)
- T/C [9]: 160%
- T/C [10]: 247%

Structure (SMILES): CCNP(=O)(N1CC1(C)C)N1CC1(C)C (stereo not drawn)
- T/C [10]: 288%
- T/C [3]: 148%

Structure (SMILES): CC1(C)CN1P(=O)(NC1CCCCC1)N1CC1(C)C (stereo not drawn)
- T/C [10]: 106%

Structure (SMILES): CC1(C)CN1P(=O)(N1CCCCC1)N1CC1(C)C (stereo not drawn)
- T/C [9]: 132%
- T/C [10]: 218%

Structure (SMILES): CCOC(=O)NP(=O)(N1CC1(C)C)N1CC1(C)C (stereo not drawn) [METUREDEPA]
- T/C [11]: 244%

Structure (SMILES): CNP(=O)(N1CC1(C)C)N1CC1(C)C (stereo not drawn)
- T/C [2]: 126%
- T/C [12]: 166%
- T/C [3]: 153%
- T/C [13]: 151%
- T/C [6]: 239%
- T/C [7]: 120%
- T/C [14]: 207%
- Survivors [15]: 1

Structure (SMILES): COCCCNP(=O)(N1CC1(C)C)N1CC1(C)C (stereo not drawn)
- T/C [10]: 225%
- T/C [8]: 160%
- Survivors [15]: 1

Structure (SMILES): O=P1(N(CCCl)CCCl)NCCCO1 (stereo not drawn) [CYCLOPHOSPHAMIDE ANHYDROUS]
- Survivors [16]: 1
- T/C [3]: 180%
- T/C [17]: 143% and 205%

Structure (SMILES): CCCNP(=O)(N1CC1(C)C)N1CC1(C)C (stereo not drawn)
- T/C [10]: 363%
- T/C [8]: 162%
- T/C [3]: 144%
- Survivors [15]: 2

Structure (SMILES): CC1(C)CN1P(N)(=O)N1CC1(C)C (stereo not drawn)
- T/C [10]: 206%
- T/C [18]: 123%
- T/C [19]: 157%
- T/C [20]: 99%
- T/C [21]: 104%
- Survivors [16]: 3 and 2
- T/C [22]: 164%
- T/C [8]: 210%
- T/C ([3]; 120 mg/kg): 191% and 180%
- T/C [5]: 221%
- T/C [23]: 190%
- Survivors [24]: 3 and 2
- T/C [17]: 310% and 181%
- T/C [25]: 214%
- T/C [26]: 110%
- T/C [27]: 127%

Structure (SMILES): CCCCNP(=O)(N1CC1(C)C)N1CC1(C)C (stereo not drawn)
- T/C [10]: 238%
- T/C [3]: 157%

Structure (SMILES): O=C(O)CCCc1ccc(N(CCCl)CCCl)cc1 [CHLORAMBUCIL]
- T/C [28]: 125%
- T/C [29]: 132%
- T/C [30]: 121%

Structure (SMILES): CCOP(=O)(N1CC1(C)C)N1CC1(C)C (stereo not drawn)
- T/C [19]: 146%
- T/C [31]: 104%
- T/C [32]: 144%
- T/C [17]: 188% and 119%
- T/C [33]: 272%
- T/C [34]: 130%
- Survivors [15]: 2

Structure (SMILES): CC1(C)CN1P(=O)(Nc1ccccc1)N1CC1(C)C (stereo not drawn) [PHOSPHINIC ANILIDE DERIVATE]
- T/C [10]: 169%

Structure (SMILES): CN(C)CCCNP(=O)(N1CC1(C)C)N1CC1(C)C (stereo not drawn)
- T/C [35]: 170%
- T/C ([8]; 80 mg/kg): 210% and 172%
- T/C [36]: 231%
- Survivors [24]: 2
